Measured values: ChEMBL document CHEMBL6127097, “Structure-Guided Discovery of cis-Hexahydro-pyrido-oxazinones as Reversible, Drug-like Monoacylglycerol Lipase Inhibitors” (J Med Chem, 2024)
pIC50: −log10 of the molar value. Converted amounts (≈) assume the structure as drawn.

What was measured:
[1] = Aqueous solubility of compound in phosphate buffer at pH 6.5 by HPLC or MS/MS analysis; type: physicochemical; settings: phosphate buffer, read-out: solubility
Outline: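 Lyophilization solubility assay (LYSA) starting from a 10 mM DMSO stock. DMSO was removed by centrifugal vacuum evaporation, then 0.05 M phosphate buffer pH 6.5 was added and samples sonicated. Filtrates were analysed by MS/MS and/or HPLC against a 4- to 7-point calibration curve.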

[2] = target: T1, Monoglyceride lipase (Homo sapiens, UniProt Q99685); test: Inhibition of human MAGL using native substrate by Rapidfire MS assay; settings: for pIC50: read-out: IC50; for IC50: read-out: pIC50 (converted)
T1 sequence (Q99685 whole entry): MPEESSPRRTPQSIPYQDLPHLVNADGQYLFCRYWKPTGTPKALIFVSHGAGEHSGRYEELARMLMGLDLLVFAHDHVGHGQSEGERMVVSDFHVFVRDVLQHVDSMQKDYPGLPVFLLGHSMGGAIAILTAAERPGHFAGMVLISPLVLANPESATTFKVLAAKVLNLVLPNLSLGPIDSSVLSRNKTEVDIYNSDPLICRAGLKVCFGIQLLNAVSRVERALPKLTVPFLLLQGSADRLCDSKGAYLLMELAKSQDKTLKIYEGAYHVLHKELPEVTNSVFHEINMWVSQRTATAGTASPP

[3] = Octanol-water partition coefficient, logD of the compound at pH 7.4 incubated for 1.5 hrs by shake flask based LC-UV/MS analysis; type: physicochemical; settings: pH 7.4
Outline: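 CAMDIS shake-flask variant. 10 mM DMSO stock is diluted into 25 mM phosphate pH 7.4 over a 1-octanol-impregnated PVDF membrane and shaken 1.5 h at 21 °C, at two octanol/buffer ratios, in triplicate. Remaining aqueous concentration is read by LC/MS; logD comes from the difference with and without octanol.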

[4] = Half-life in C57BL/6 mouse at 24 mg/kg, ip measured upto 7 hrs by LC-MS/MS analysis; settings: in vivo
[5] = Unbound brain to plasma partition coefficient of compound in C57BL/6 mouse at 24 mg/kg, ip measured upto 7 hrs by LC-MS/MS analysis; settings: read-out: K(p,uu,brain)
[6] = Oral bioavailability in C57BL/6 mouse at 5.1 mg/kg measured upto 7 hrs by LC-MS/MS analysis; settings: in vivo
[7] = Volume of distribution at steady state in C57BL/6 mouse at 1.3 mg/kg, iv measured upto 7 hrs by LC-MS/MS analysis; settings: in vivo, read-out: Vdss
[8] = AUClast in C57BL/6 mouse at 5.1 mg/kg, po measured upto 7 hrs by LC-MS/MS analysis; settings: in vivo
[9] = Tmax in C57BL/6 mouse at 5.1 mg/kg, po measured upto 7 hrs by LC-MS/MS analysis; settings: in vivo
[10] = Half-life in C57BL/6 mouse at 1.3 mg/kg, iv measured upto 7 hrs by LC-MS/MS analysis; settings: in vivo
[11] = Ratio of drug concentration in C57BL/6 mouse brain to plasma at 24 mg/kg, ip measured upto 7 hrs by LC-MS/MS analysis
[12] = Clearance in C57BL/6 mouse at 1.3 mg/kg, iv measured upto 7 hrs by LC-MS/MS analysis; settings: in vivo
[13] = Tmax in C57BL/6 mouse at 24 mg/kg, ip measured upto 7 hrs by LC-MS/MS analysis; settings: in vivo
[14] = AUClast in C57BL/6 mouse at 24 mg/kg, ip measured upto 7 hrs by LC-MS/MS analysis; settings: in vivo
[15] = Ratio of drug concentration in C57BL/6 mouse CSF to plasma at 24 mg/kg, ip measured upto 7 hrs by LC-MS/MS analysis
[16] = Cmax in C57BL/6 mouse at 24 mg/kg, ip measured upto 7 hrs by LC-MS/MS analysis; settings: in vivo
[17] = Cmax in C57BL/6 mouse at 5.1 mg/kg, po measured upto 7 hrs by LC-MS/MS analysis; settings: in vivo
[18] = Plasma protein binding in human assessed as fraction unbound by equilibrium dialysis based LC-MS/MS method; type: ADME, cell-free
Outline: (§1)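 Equilibrium dialysis across a 12–14 kDa cutoff membrane in a Teflon 96-well device. Pooled frozen plasma is adjusted to pH 7.4 and spiked at 1000 nM initial total, against Soerensen buffer pH 7.4. Incubation is 5 h at 37 °C, 5% CO2, with diazepam control in each well. %fu = 100 × buffer/matrix concentration after dialysis; recovery accepted at 80–120%.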

[19] = Free fraction in human plasma incubated for 5 hrs by equilibrium dialysis based LC-MS/MS analysis; type: ADME, cell-free; outline: as §1

Compound | solubility [1] [µg/mL] | pIC50 [2] | logD at 1.5 h [3] | IC50 [2] [nM] | further results
O=C1C[C@H]2CCN(C(=O)N3CCC(Cc4ccc(C(F)(F)F)cc4)CC3)C[C@H]2N1 | 377 (≈ 921 µM) | 6.24 | 3.2 |  | 
O=C1COc2ccc(C(=O)N3CCC(c4c[nH]c5ccccc45)CC3)cc2N1 | 37 (≈ 98.6 µM) | 7.43 | 2.9 |  | 
O=C1CO[C@H]2CCN(C(=O)N3CCC(Cc4ccc(C(F)(F)F)cc4)CC3)C[C@H]2N1 (racemic) | 225 (≈ 529 µM) | 7.19 | 3.2 |  | half-life [4]: 2.9 h; Kp uu at 7 h [5]: 0.35; bioavailability [6]: 127%; Vd [7]: 3 L/kg; AUC(0-t) at 7 h [8]: 4560 ng·h/mL; Tmax [9]: 2.7 h; half-life [10]: 1.5 h; Kp at 7 h [11]: 1.7; clearance [12]: 23 mL/min/kg; Tmax [13]: 1.5 h; AUC(0-t) at 7 h [14]: 62100 ng·h/mL; Kp at 7 h [15]: 0.016; Cmax [16]: 12200 ng/mL; Cmax [17]: 896 ng/mL
O=C1CO[C@H]2CCN(C(=O)N3CCC(Cc4ccc(C(F)(F)F)cc4)CC3)C[C@@H]2N1 (racemic) | 78 (≈ 183 µM) | 6.43 | 3.2 | 347 | 
O=C1COc2ccc(C(=O)N3CCC(Cc4cccc(F)c4)CC3)cc2N1 | 36 (≈ 97.7 µM) | 7.29 | 3.6 | 49 | 
O=C1COc2ccc(C(=O)N3CCC(c4c[nH]c5ccc(Cl)cc45)CC3)cc2N1 | 2 (≈ 4.88 µM) | 8.52 | 3.6 |  | 
O=C1COc2ccc(C(=O)N3CCC(Cc4ccc(F)cc4)CC3)cc2N1 | 0.8 (≈ 2.17 µM) | 7.21 | 3.3 | 57.5 | 
O=C1CSc2ccc(C(=O)N3CCC(Cc4ccc(C(F)(F)F)cc4)CC3)cc2N1 | 6.9 (≈ 15.9 µM) | 5.60 | 3.7 | 2400 | 
O=C1COc2ccc(C(=O)N3CCC(C(c4ccccc4)c4ccccc4)CC3)cc2N1 | < 0.1 | 9.00 | 3.8 | 0.437 | 
O=C1COc2ccc(C(=O)N3CCC(Cc4ccc(C(F)(F)F)cc4)CC3)cc2N1 | 4.1 (≈ 9.8 µM) | 7.49 | 3.8 | 28.8 | fraction unbound [18]: 0.005; fraction unbound at 5 h [19]: 0.005
O=C1COc2ccc(C(=O)N3CCC(Cc4ccccc4)CC3)cc2N1 | 1.1 (≈ 3.14 µM) | 7.12 | 3.2 |  | 
O=C(c1ccc2cn[nH]c2c1)N1CCC(Cc2ccc(C(F)(F)F)cc2)CC1 | 2.9 (≈ 7.49 µM) | 6.02 | 3.8 | 912 | 
O=C1COc2ccc(C(=O)N3CCC(Cc4cccc(C(F)(F)F)c4)CC3)cc2N1 | 15 (≈ 35.8 µM) | 7.34 | 3.9 | 44.7 | 
O=C1COc2ccc(C(=O)N3CCC(c4c[nH]c5cc(Cl)ccc45)CC3)cc2N1 | 0.3 (≈ 0.732 µM) | 7.68 | 3.8 |  | 
O=C1CO[C@@H]2CCN(C(=O)N3CCC(Cc4ccc(C(F)(F)F)cc4)CC3)C[C@@H]2N1 | 114 (≈ 268 µM) | 5.66 | 3.3 |  | 
O=C1COc2ccc(C(=O)N3CCC(C(c4ccc(F)cc4)c4ccc(F)cc4)CC3)cc2N1 | < 0.1 | 9.00 | 3.8 |  | 
